Experimental data taken from ChEMBL document CHEMBL1147726, “Prodrug forms of N-[(4-deoxy-4-amino-10-methyl)pteroyl]glutamate-gamma-[psiP(O)(OH)]-glutarate, a potent inhibitor of folylpoly-gamma-glutamate synthetase: synthesis and hydrolytic stability” (J Med Chem, 2006).

What was measured:
CHO [1] = experiment: Cytotoxicity in RFC deficient 43-10 cells derived from CHO cells transfected with human RFC cDNA; format: functional, cell-based; settings: Cricetulus griseus
In short: (§1)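 CHO-derived cells grown in RPMI 1640 medium and exposed continuously to compound for 72 h. Serial dilutions were made in DMSO. Viability was read with a CellTiter-Blue assay. IC50 was taken from dose-response curves over 1 nM to 1 µM.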

[2] = Half life of hydrolysis rate in phosphate buffer at pH 8.0; format: ADME
In short: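 Prodrug was diluted into 20 mM phosphate buffer, pH 8.0, containing 5% DMSO, with serial dilutions made in the same phosphate. Loss of the parent ester and formation of products were monitored over time by HPLC (UV at 254 and 310 nm). t = 0 is autosampler injection. Ester decay was fit to pseudo-first-order kinetics to give the half-life.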

CHO [3] = experiment: Cytotoxicity against Pro3 cells derived from CHO cells with fully functional reduced folate carrier; format: cell-based; settings: Cricetulus griseus; in short: as §1
CHO [4] = experiment: Cytotoxicity against R2 mutant cells derived from CHO cells with reduced expression of RFC; format: functional, cell-based; settings: Cricetulus griseus; in short: as §1
[5] = Half life of hydrolysis rate in RPMI-1640 medium at pH 8.0; format: ADME
In short: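 Prodrug stock was diluted into RPMI-1640 cell medium (pH 8.0) and filtered, and disappearance of the ester was followed by HPLC with UV detection at 254 and 310 nm. t = 0 is the time the autosampler injected the sample. The half-life was determined from the HPLC data.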

COC(=O)CCC(CP(=O)(O)CCC(NC(=O)c1ccc(N(C)Cc2cnc3nc(N)nc(N)c3n2)cc1)C(=O)OC)C(=O)OC (configuration not stated)
IC50 (CHO [1]): 300 nM | half-life [2]: > 100 h | IC50 (CHO [3]): 500 nM | IC50 (CHO [4]): > 1000 nM

CN(Cc1cnc2nc(N)nc(N)c2n1)c1ccc(C(=O)NC(CCP(=O)(O)CC(CCC(=O)O)C(=O)O)C(=O)O)cc1 (configuration not stated)
IC50 (CHO [1]): > 1000 nM | IC50 (CHO [3]): > 1000 nM | IC50 (CHO [4]): > 1000 nM

CN(Cc1cnc2nc(N)nc(N)c2n1)c1ccc(C(=O)NC(CCP(=O)(O)CC(CCC(=O)OCOC(=O)C(C)(C)C)C(=O)OCOC(=O)C(C)(C)C)C(=O)OCOC(=O)C(C)(C)C)cc1 (configuration not stated)
IC50 (CHO [1]): 250 nM | half-life [2]: 8 h | half-life [5]: 3 h | IC50 (CHO [3]): 700 nM | IC50 (CHO [4]): 350 nM

COP(=O)(CCC(NC(=O)c1ccc(N(C)Cc2cnc3nc(N)nc(N)c3n2)cc1)C(=O)OCOC(=O)C(C)(C)C)CC(CCC(=O)OCOC(=O)C(C)(C)C)C(=O)OCOC(=O)C(C)(C)C (configuration not stated)
IC50 (CHO [1]): 800 nM | half-life [2]: 3 h | half-life [5]: 1 h | IC50 (CHO [3]): > 1000 nM | IC50 (CHO [4]): > 1000 nM
